From ChEMBL document CHEMBL1134638, “Synthetic 2-aroylindole derivatives as a new class of potent tubulin-inhibitory, antimitotic agents” (J Med Chem, 2001)
≈ marks a conversion by molar mass, not a printed value. Where “and” joins values, the source holds several entries; their conditions need not be identical. Identical values can stand only once.

Legend:
[1] = test system: Mus musculus; experiment: Drug relative deaths against MEXF 989 cells for a dose of 200 [mg/kg], schedule of d1-5,8-12 by peroral administration in mice; format: functional
Outline: (§1)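 Outbred NMRI nude mice, 6-8 weeks old, sex matched to donor patient. s.c. fragments (~25 mg) implanted in both flanks. Randomised at 100-200 mm3, 6-12 tumors per group. Compound in DMSO diluted with PBS/0.05% Tween 80 to 10% final DMSO, given orally daily on days 1-5 and 8-12. Toxic deaths and body weight change recorded.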

[2] = test system: Mus musculus; experiment: Medium maximum body weight change in percentage against RXF 944LX cells for a dose of 100 [mg/kg], schedule of d1-5,8-12 by oral administration in mice; format: functional
Outline: (§2)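 NMRI outbred nude mice aged 6–8 weeks, sex matched to the donor patient. About 25 mg tumor fragments (MEXF 989 or RXF 944L) implanted s.c. in both flanks. Once tumors reached 100–200 mm3, animals were randomized (6–12 tumors/group). Dosing 100 or 200 mg/kg/day orally on days 1–5 and 8–12, in 10% DMSO/PBS with 0.05% Tween 80. Calipers twice weekly. Outputs: T/C from median tumor weights, growth delay to 200% volume, and body weight change.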

[3] = test system: Mus musculus; experiment: Drug relative deaths against RXF 944LX cells for a dose of 200 [mg/kg], schedule of d1-5,8-12 by peroral administration in mice; format: functional; outline: as §1
[4] = test system: U373 MG; experiment: Cell cycle arrest activity against U373 astrocytoma cells.; details: Homo sapiens
[5] = test system: Mus musculus; experiment: Optimum tumor weight of treated / control animals in % (deviation) for a dose of 100 [mg/kg], schedule of d1-5,8-12 by oral administration in mice; format: functional; outline: as §2
[6] = test system: Mus musculus; experiment: Medium maximum body weight change in percentage against MEXF 989 cells for a dose of 200 [mg/kg], schedule of d1-5,8-12 by peroral administration in mice; format: functional; outline: as §2
[7] = test system: U373 MG; experiment: Cytotoxicity against U373 astrocytoma cells.; format: functional, cell-based, U-373MG ATCC; details: Homo sapiens
Outline: (§3)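 XTT proliferation assay measuring cellular metabolic activity after 48 h incubation with compound. Compounds dissolved in DMSO at 1 mg/mL stock. IC50 or estimates obtained by nonlinear regression. Each experiment at least in duplicate.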

[8] = test system: HeLa; experiment: In vitro inhibitory activity against HeLa/KB cells using XTT proliferation assay.; format: functional, cell-based; details: Homo sapiens; outline: as §3
[9] = test system: Tumor Cell line; experiment: Mean cytotoxicity against a panel of human tumor cell lines; format: functional
Outline: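 Modified propidium iodide assay quantifying dead cells by DNA/RNA staining, run on a human tumor cell panel (breast, colon, stomach, lung, melanoma, ovary, renal, soft tissue lines). Growth inhibition expressed as % T/C; IC70 per line from concentration-viability plots. Mean IC70 is the geometric mean across lines; unreached values set to the lowest or highest concentration tested.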

[10] = test system: Mus musculus; experiment: Growth delay until tumor doubling in days against MEXF 989 cells for a dose of 200 [mg/kg], schedule of d1-5,8-12 by peroral administration in mice; format: functional; outline: as §2
[11] = test system: Mus musculus; experiment: Medium maximum body weight change in percentage against RXF 944LX cells for a dose of 200 [mg/kg], schedule of d1-5,8-12 by peroral administration in mice; format: functional; outline: as §2
[12] = test system: Mus musculus; experiment: Growth delay until tumor doubling in days against RXF 944LX cells for a dose of 100 [mg/kg], schedule of d1-5,8-12 by oral administration in mice; format: functional; outline: as §2
[13] = test system: Mus musculus; experiment: Drug relative deaths against MEXF 989 cells for a dose of 100 [mg/kg], schedule of d1-5,8-12 by oral administration in mice; format: functional; outline: as §1
[14] = test system: SK-OV-3; experiment: In vitro inhibitory activity against SK-OV-3 cells using XTT proliferation assay.; format: functional, cell-based; details: Homo sapiens; outline: as §3
[15] = test system: Mus musculus; experiment: Drug relative deaths against RXF 944LX cells for a dose of 100 [mg/kg], schedule of d1-5,8-12 by oral administration in mice; format: functional; outline: as §1
[16] = test system: Mus musculus; experiment: Medium maximum body weight change in percentage against MEXF 989 cells for a dose of 100 [mg/kg], schedule of d1-5,8-12 by oral administration in mice; format: functional; outline: as §2
[17] = test system: Mus musculus; experiment: Growth delay until tumor doubling in days against MEXF 989 cells for a dose of 100 [mg/kg], schedule of d1-5,8-12 in mice by oral administration.; format: functional; outline: as §2

Compound: COc1ccc2[nH]c(C(=O)c3ccccc3)cc2c1
- Activity [1]: 0%
- BWC [2]: 11%
- Activity [3]: 0%
- IC50 [4]: 62.7 nM
- T/C (d) [5]: 34% and 100%
- BWC [6]: 3%
- IC50 [7]: 74 nM
- IC50 [8]: 68 nM
- IC70 [9]: 0.22 µg/mL (≈ 0.875 µM)
- GD200 [10]: 12.9 days
- BWC [11]: 1%
- GD200 [12]: -0.4 days
- Activity [13]: 0%
- IC50 [14]: 680 nM
- Activity [15]: 0%
- BWC [16]: 11%
- GD200 [17]: 4.8 days
